Measured values published in PubChem BioAssay.
Active and inactive are the calls of the source.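 How the source made its calls, unless noted: active means potentiation averaged over duplicate wells exceeding buffer-only control mean by more than 3 SD; inactive means the rest.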

Legend:
[1] = thallium flux activation in parental CHO cells, counter-screen for KCNQ1 potentiator project (AID 493006;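 active means duplicate-averaged activation above buffer control mean plus 5 SD of those controls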;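 on activation: fluorescence ratio of max minus min over baseline after K+ and Tl+ depolarization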); settings: parental CHO-K1 cells, FluxOR thallium flux, at 10 µM; hits give high values
Method in brief: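 Material: untransfected host CHO-K1 cells with FluxOR thallium dye. Timing: overnight 37 °C plating, 90 min RT dye, 20 min compound. Detection: kinetic FluxOR fluorescence, 10 s baseline, 110 s after stimulus. Read-out basis: max-minus-min fluorescence over baseline, percent of buffer-to-R-L3 span. Replicates: duplicate wells per compound, percent values averaged.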

[2] = molecular target: Potassium voltage-gated channel subfamily KQT member 1 (Homo sapiens) (UniProt P51787); assay: KCNQ1 potassium channel potentiators, confirmation, FluxOR thallium flux, CHO cells, duplicates (AID 493007); settings: KCNQ1 cell line, FluxOR thallium flux fluorescence, at 10 µM; hits give high values, % of reference activator effect, buffer zero;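 on outcome: cells depolarized by a potassium plus thallium sulfate stimulus after compound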
Method in brief: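 Test system – KCNQ1-expressing CHO cell line · Incubation – FluxOR dye loading 90 min, compound exposure 20 min, room temperature · Detection – FluxOR Tl+ flux fluorescence, 10 s baseline plus 110 s recording · Controls – buffer-only wells as 0% and R-L3 activator as 100%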

[3] = molecular target: Potassium voltage-gated channel subfamily KQT member 2 (Rattus norvegicus) (UniProt O88943); assay: rat KCNQ2 channel potentiation, selectivity assay for KCNQ1 potentiator project, KCNQ2-CHO-K1 cells (AID 493009;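 active means mean duplicate potentiation above the buffer control mean plus 5 SD of buffer wells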;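 further: assay conditions were tuned for KCNQ1 rather than KCNQ2 modulators; signal is max minus min fluorescence divided by baseline after thallium stimulus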); settings: FluxOR thallium flux fluorescence, at 10 µM; hits give high values, scaled: buffer 0, activator control 100
[4] = molecular target: Potassium voltage-gated channel subfamily KQT member 1 (Homo sapiens) (UniProt P51787); assay: KCNQ1 channel current potentiators, confirmation, orthogonal assay for KCNQ1 potentiator project, IonWorks patch clamp, KCNQ1-CHO cells (AID 493184;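 active means current rise at least 3 SD above the untreated control mean in each of two repeat wells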); settings: automated patch clamp current, at 10 µM; hits give high values
Method in brief: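 Read-out: Percent current increase versus pre-compound level | Assay system: CHO cells carrying KCNQ1 | Measured by: Automated perforated-patch electrophysiology | Medium: External bath solution at pH 7.4 | Dosing: One dose, 10 µM final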

Potassium voltage-gated channel subfamily KQT member 1 (Homo sapiens), sequence (P51787 whole entry, looked up): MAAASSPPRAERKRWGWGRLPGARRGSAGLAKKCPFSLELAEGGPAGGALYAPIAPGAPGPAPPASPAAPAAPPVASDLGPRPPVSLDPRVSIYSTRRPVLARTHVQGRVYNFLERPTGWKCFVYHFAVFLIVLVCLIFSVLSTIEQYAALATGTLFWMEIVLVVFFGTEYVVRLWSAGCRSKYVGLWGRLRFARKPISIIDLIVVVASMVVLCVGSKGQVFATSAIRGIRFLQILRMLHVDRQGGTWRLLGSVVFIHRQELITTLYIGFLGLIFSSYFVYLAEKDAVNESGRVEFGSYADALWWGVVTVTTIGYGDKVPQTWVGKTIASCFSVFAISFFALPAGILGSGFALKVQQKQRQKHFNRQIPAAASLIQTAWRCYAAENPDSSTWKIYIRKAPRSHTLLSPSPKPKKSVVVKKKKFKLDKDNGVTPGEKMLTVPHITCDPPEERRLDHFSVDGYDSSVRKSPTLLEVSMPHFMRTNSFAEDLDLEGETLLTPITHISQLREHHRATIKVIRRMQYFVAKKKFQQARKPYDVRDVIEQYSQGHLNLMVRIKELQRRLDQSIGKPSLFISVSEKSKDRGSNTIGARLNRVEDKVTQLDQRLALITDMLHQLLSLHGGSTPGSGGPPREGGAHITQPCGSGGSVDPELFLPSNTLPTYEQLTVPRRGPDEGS
Potassium voltage-gated channel subfamily KQT member 2 (Rattus norvegicus), sequence (O88943 whole entry, looked up): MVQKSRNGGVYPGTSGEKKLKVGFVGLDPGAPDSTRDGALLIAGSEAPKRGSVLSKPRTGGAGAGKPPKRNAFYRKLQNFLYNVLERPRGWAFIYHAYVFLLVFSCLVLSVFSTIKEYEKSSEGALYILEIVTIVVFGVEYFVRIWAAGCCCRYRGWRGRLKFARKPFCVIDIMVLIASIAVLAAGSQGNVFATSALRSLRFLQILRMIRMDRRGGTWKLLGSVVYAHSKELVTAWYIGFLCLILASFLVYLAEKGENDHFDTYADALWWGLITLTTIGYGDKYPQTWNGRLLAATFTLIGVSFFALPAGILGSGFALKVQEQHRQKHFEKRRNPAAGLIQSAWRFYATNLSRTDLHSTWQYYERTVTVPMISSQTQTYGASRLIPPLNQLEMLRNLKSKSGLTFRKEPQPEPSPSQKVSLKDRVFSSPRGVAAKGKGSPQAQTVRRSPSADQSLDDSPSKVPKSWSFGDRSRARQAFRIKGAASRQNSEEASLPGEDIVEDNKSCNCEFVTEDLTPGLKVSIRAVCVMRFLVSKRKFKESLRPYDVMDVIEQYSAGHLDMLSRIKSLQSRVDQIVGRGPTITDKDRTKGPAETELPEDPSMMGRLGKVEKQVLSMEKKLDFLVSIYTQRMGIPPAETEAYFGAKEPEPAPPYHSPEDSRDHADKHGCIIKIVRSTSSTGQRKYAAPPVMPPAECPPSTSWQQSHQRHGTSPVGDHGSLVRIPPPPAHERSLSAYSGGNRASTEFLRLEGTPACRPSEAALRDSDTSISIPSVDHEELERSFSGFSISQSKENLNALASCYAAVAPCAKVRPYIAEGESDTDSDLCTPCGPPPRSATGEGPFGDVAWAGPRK

SMILES | outcome [1] | outcome [2] | outcome [3] | outcome [4] | activation [1] | potentiation [2] | potentiation [3]
CC(=O)N1N=C(N)SC12CCCC2 | inactive | inactive | inactive | inactive | – | – | –
Cc1ccnc(NC(=O)CNC(=O)c2ccc3c(c2)OCO3)c1 | inactive | inactive | inactive | inactive | – | – | –
Cc1ccc(N2C(=O)N3[C@H](c4ccc(F)cc4)[C@@H]4C(=O)N(C5CCCCC5)C(=O)[C@@H]4[C@]3(Cc3ccccc3)C2=O)cc1 | inactive | inactive | inactive | inactive | – | – | –
N#CCn1c(CCl)nc2ccccc2c1=O | inactive | inactive | inactive | inactive | – | – | –
C=CCn1c(-c2cc(-c3ccc(C)cc3)nc3ccccc23)n[nH]c1=S | – | – | – | inactive | 138% (active) | 108% (active) | 170% (active)
CN(C)c1ccc(NC(=O)COC(=O)c2cc(Cl)ccc2[N+](=O)[O-])cc1 | inactive | inactive | inactive | inactive | – | – | –
N=c1sccn1CC(=O)N1N=C(c2ccc(Cl)cc2)CC1c1ccco1 (stereo not given) | inactive | inactive | inactive | inactive | – | – | –
Cc1cc(C)nc(N(C#N)CC(=O)c2ccccc2)n1 | inactive | inactive | inactive | inactive | – | – | –
CCOc1ccc2nc(/N=C/c3c(C)[nH]n(-c4ccc(C)cc4)c3=O)sc2c1 | – | – | – | inactive | 356% (active) | 120% (active) | 332% (active)
CCC(/C=N/NC(=O)C1COc2ccccc2O1)CC (stereo not given) | inactive | inactive | inactive | inactive | – | – | –
COc1ccc(C(=O)N2CCC(n3nccc3NC(=O)C3CCOC3)CC2)cc1 (stereo not given) | inactive | inactive | inactive | inactive | – | – | –
CCCn1c(SCN2C(=O)c3ccccc3C2=O)nc2cc(Cl)ccc2c1=O | – | – | – | inactive | 179% (active) | 39.5% (active) | 196% (active)
O=C(CSc1nnnn1-c1ccc(F)cc1)Nc1ccc(N2CCOCC2)c(Cl)c1 | inactive | inactive | inactive | inactive | – | – | –
COc1ccccc1C(=O)NNC(=O)C(=O)Nc1ccc(C)c(Cl)c1 | – | – | – | inactive | 552% (active) | 235% (active) | 512% (active)
COc1cccc(C2=NOC(C(=O)NCc3ccccc3)C2)c1 (stereo not given) | inactive | inactive | inactive | inactive | – | – | –
CC(Oc1ccccc1F)C(=O)/C=C/N(C)C (stereo not given) | inactive | inactive | inactive | inactive | – | – | –
COC(=O)c1sccc1NC(=S)NCc1ccc(Cl)cc1 | – | – | inactive | inactive | 144% (active) | 62.5% (active) | –
O=C(C1CCN(Cc2ccccc2)CC1)N1CCN(C/C=C/c2ccccc2)CC1 | inactive | inactive | inactive | inactive | – | – | –
CC1CN(S(=O)(=O)c2ccc(Cl)c(C(F)(F)F)c2)CC(C)O1 (stereo not given) | inactive | inactive | inactive | inactive | – | – | –
Fc1ccc(COc2ccc(Br)cc2CNCc2ccncc2)cc1 | inactive | inactive | inactive | inactive | – | – | –
Cc1cc(C)c(S(=O)(=O)Nc2cccc3nsnc23)c(C)c1 | inactive | inactive | inactive | inactive | – | – | –
CC1=C(C)/C(=N\OS(=O)(=O)c2ccccc2)C=CC1=O | inactive | inactive | inactive | inactive | – | – | –
CCOc1ccc2c(c1)C(NC(C)=O)C(=O)N2CCN1CCOCC1 (stereo not given) | inactive | inactive | inactive | inactive | – | – | –
CNC(=S)Nc1sc2c(c1C(=O)OC)CCC2 | – | – | – | inactive | 252% (active) | 89.5% (active) | 287% (active)
NC(=O)c1cccc(N=Cc2cc(Cl)cc(Cl)c2O)c1 | – | – | – | inactive | 178% (active) | 25% (active) | 154% (active)
O=C1c2ccccc2NC(c2ccc(Br)s2)N1O (stereo not given) | – | – | – | inactive | 282% (active) | 57% (active) | 252% (active)
CN(c1ccccc1)S(=O)(=O)c1ccc(NC(=O)c2nc(S(C)(=O)=O)ncc2Cl)cc1 | inactive | inactive | inactive | inactive | – | – | –
Cc1ccc(C(=O)Nc2nc(-c3ccccc3)c(-c3ccccc3)o2)cc1 | – | – | – | inactive | 201% (active) | 92.5% (active) | 248% (active)
CC1(c2ccccc2)CC(C)(C)N2C(=O)/C(=C3\SC(=S)NC3=O)c3cccc1c32 (stereo not given) | – | – | – | inactive | 684% (active) | 292% (active) | 520% (active)
CC(C)(C)c1ccc(OCC(=O)NNC(=S)NC(=O)c2ccco2)c(Br)c1 | – | – | – | inactive | 150% (active) | 89.5% (active) | 254% (active)
